Test results: ChEMBL document CHEMBL5104102, “Discovery of FtsZ inhibitors by virtual screening as antibacterial agents and study of the inhibition mechanism” (RSC Med Chem, 2022)
Converted amounts (≈) assume the structure as drawn.

Legend:
[1] = system: Staphylococcus aureus; test: Antibacterial activity against methicillin-resistant Staphylococcus aureus ATCC 33591 assessed as inhibition of bacterial growth incubated for 18 hrs by CLSI protocol based two fold serial dilution method; format: functional
Summary of the method: (§1)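 CAMHB culture grown overnight at 37 °C with shaking at 250 rpm, diluted 10-fold, and grown 2 h. Inoculum set to 5 × 10^6 CFU mL−1 by A600. Compounds in DMSO were serially diluted two-fold, with 1% DMSO per well. Read at A600 after 18 h at 37 °C. MIC is the lowest concentration giving A600 < 0.1. Run in duplicate.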

[2] = system: Staphylococcus aureus; test: Antibacterial activity against methicillin-resistant Staphylococcus aureus BAA 44 assessed as inhibition of bacterial growth incubated for 18 hrs by CLSI protocol based two fold serial dilution method; format: functional; summary of the method: as §1
[3] = system: Staphylococcus aureus; test: Antibacterial activity against methicillin-resistant Staphylococcus aureus BAA 1720 assessed as inhibition of bacterial growth incubated for 18 hrs by CLSI protocol based two fold serial dilution method; format: functional; summary of the method: as §1
[4] = system: Staphylococcus aureus; test: Synergistic antibacterial activity against methicillin-resistant Staphylococcus aureus BAA 41 assessed as FICI incubated for 18 hrs in presence of S2163 by checkerboard assay; format: functional
Summary of the method: (§2)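 Checkerboard against MRSA BAA 41. Compound two-fold serially diluted across the plate and methicillin down it. Inoculum 5 × 10^5 CFU mL−1, with untreated-cell columns. Incubated at 37 °C for 16–24 h and growth read as A600. FICI computed from the combined MICs, and <0.5 taken as synergy.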

[5] = system: Staphylococcus aureus; test: Synergistic antibacterial activity against methicillin-resistant Staphylococcus aureus BAA 41 assessed as inhibition of bacterial growth incubated for 18 hrs in presence of PC190723 by checkerboard assay; format: functional
[6] = system: Staphylococcus aureus; test: Antibacterial activity against methicillin-resistant Staphylococcus aureus BAA 41 assessed as inhibition of bacterial growth incubated for 18 hrs by CLSI protocol based two fold serial dilution method; format: functional; summary of the method: as §1
[7] = system: Staphylococcus aureus; test: Synergistic antibacterial activity against methicillin-resistant Staphylococcus aureus BAA 41 assessed as FICI incubated for 18 hrs in presence of PC190723 by checkerboard assay; format: functional; summary of the method: as §2
[8] = system: Staphylococcus aureus; test: microbe, parasite or virus in culture; conditions: BAA 41, 18 h
[9] = system: Staphylococcus aureus; test: microbe, parasite or virus in culture; conditions: BAA 41, 18 h; remark: listed apart in the source
[10] = system: Staphylococcus aureus; test: Antibacterial activity against methicillin-resistant Staphylococcus aureus ATCC 43300 assessed as inhibition of bacterial growth incubated for 18 hrs by CLSI protocol based two fold serial dilution method; format: functional; summary of the method: as §1
[11] = system: Staphylococcus aureus; test: Antibacterial activity against methicillin-resistant Staphylococcus aureus ATCC 33592 assessed as inhibition of bacterial growth incubated for 18 hrs by CLSI protocol based two fold serial dilution method; format: functional; summary of the method: as §1
[12] = system: Staphylococcus aureus; test: Synergistic antibacterial activity against methicillin-resistant Staphylococcus aureus BAA 41 assessed as FICI incubated for 18 hrs in presence of S2727 by checkerboard assay; format: functional; summary of the method: as §2
[13] = system: Bacillus subtilis; test: Antibacterial activity against Bacillus subtilis 168 assessed as inhibition of bacterial growth incubated for 18 hrs by CLSI protocol based two-fold serial dilution assay; format: functional
Summary of the method: (§3)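 B. subtilis 168 or E. coli ATCC 25922 was grown in MHB and tested by CLSI-based broth microdilution. An overnight culture (37 °C, 250 rpm) was diluted tenfold, grown 2 h, and set to 5 × 10^6 CFU mL−1 by A600. Cells were added to two-fold serial compound dilutions (1% DMSO) and incubated 18 h at 37 °C. Read-out was A600, in duplicate. MIC was the lowest concentration giving A600 < 0.1.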

[14] = system: Staphylococcus aureus; test: Antibacterial activity against Staphylococcus aureus 29213 assessed as inhibition of bacterial growth incubated for 18 hrs by CLSI protocol based two fold serial dilution method; format: functional
Summary of the method: as §3, with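 “S. aureus” for “B. subtilis 168 or E. coli”, “29213” for “25922”, “CAMHB” for “MHB”, “mL−1.” for “mL−1 by A600.”, “with” for “giving”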

[15] = system: Escherichia coli; test: Antibacterial activity against Escherichia coli 25922 assessed as inhibition of bacterial growth incubated for 18 hrs by CLSI protocol based two fold serial dilution method; format: functional; summary of the method: as §3

MIC [13] [µg/mL]	MIC [14] [µg/mL]	MIC [15] [µg/mL]	SMILES	MIC [1] [µg/mL]	MIC [2] [µg/mL]	MIC [3] [µg/mL]	fractional inhibitory concentration index (FICI) [4]	MIC [5] [µg/mL]	MIC [6] [µg/mL]	fractional inhibitory concentration index (FICI) [7]	MIC [8] [µg/mL]	MIC [9] [µg/mL]	MIC [10] [µg/mL]	MIC [11] [µg/mL]	fractional inhibitory concentration index (FICI) [12]
–	–	–	COc1cccc(OC)c1C(=O)N[C@@H]1C(=O)N2[C@@H]1SC(C)(C)[C@@H]2C(=O)O [METHICILLIN]	512 (≈ 1350 µM)	512 (≈ 1350 µM)	256 (≈ 673 µM)	>1	4	1020 (≈ 2690 µM)	0.52	1 (≈ 2.63 µM)	4 (≈ 10.5 µM)	256 (≈ 673 µM)	256 (≈ 673 µM)	0.5
> 128	> 128	> 128	CC1(C)CC(=O)c2c(C(F)(F)F)nn(-c3ccc(C(N)=O)c(N[C@H]4CC[C@H](OC(=O)CN)CC4)c3)c2C1 [SNX 5422]	–	–	–	–	–	–	–	–	–	–	–	–
